Assay results from ChEMBL document CHEMBL1127590 (J Med Chem, 1994).

Columns and labels:
[1] = target: T1, 3-oxo-5-alpha-steroid 4-dehydrogenase 1 (Homo sapiens, UniProt P18405); experiment: In vitro inhibitory activity against human type 1 5-alpha reductase
T1 sequence (P18405 whole entry): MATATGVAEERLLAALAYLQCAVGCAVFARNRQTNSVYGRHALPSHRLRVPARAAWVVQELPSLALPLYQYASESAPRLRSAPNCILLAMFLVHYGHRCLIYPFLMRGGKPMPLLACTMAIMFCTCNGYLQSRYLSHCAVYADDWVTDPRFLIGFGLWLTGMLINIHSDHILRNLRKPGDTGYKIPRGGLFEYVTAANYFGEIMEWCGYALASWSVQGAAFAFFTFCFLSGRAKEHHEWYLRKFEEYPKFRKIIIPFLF
In short: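 Used microsomes from baculovirus-infected SF-9 cells expressing recombinant human type 1 5AR, at final enzyme 0.05–5 nM. Buffer at pH 7 and 37 °C contained an NADPH-regenerating system. Inhibitor was preincubated 10 min before adding 100 nM [3H]testosterone.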

[2] = In vitro inhibitory activity against human adrenal 3-beta hydroxy-delta 5-teroid isomerase
In short: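 Microsomes were prepared from human adrenal tissue by homogenization and differential centrifugation. Inhibitor in 50% DMSO was preincubated 10 min at 37 °C in 100 mM potassium phosphate pH 7.5 with 1 mM NAD+. The reaction was started with 100 nM [3H]DHEA and quenched in ethanol after 15 min. DHEA-to-androstenedione conversion was measured by radio-HPLC.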

[3] = target: T2, 3-oxo-5-alpha-steroid 4-dehydrogenase 2 (Homo sapiens, UniProt P31213); experiment: In vitro inhibitory activity against human type 2 5-alpha reductase
T2 sequence (P31213 whole entry): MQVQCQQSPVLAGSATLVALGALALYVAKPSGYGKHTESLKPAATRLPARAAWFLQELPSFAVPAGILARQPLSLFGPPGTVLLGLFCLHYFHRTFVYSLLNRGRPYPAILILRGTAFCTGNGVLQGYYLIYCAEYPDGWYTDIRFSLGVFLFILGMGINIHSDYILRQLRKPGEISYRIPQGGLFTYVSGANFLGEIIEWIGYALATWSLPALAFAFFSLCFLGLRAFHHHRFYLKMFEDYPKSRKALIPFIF

[4] = test system: Rattus norvegicus; experiment: In vivo inhibition of T stimulated prostate growth in rats was reported after oral administration at a dose 10 mg/kg/day; format: functional, Prostate gland
In short: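 Rats were castrated, and 7 days later dosed orally once daily for 7 days at 10 mg/kg/day in 1 part cremophor:2 parts saline:0.5% Tween 80 (8 rats/group). Testosterone (40 μg/kg sc in corn oil) was given 4 h after each dose. Ventral prostates were weighed on day 8. Weight reduction was expressed as a percent of the finasteride reduction versus T-treated vehicle controls.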

Compound | Ki [1] [nM] | Ki [2] [nM] | IC50 [3] [nM] | Reduction [4] [%]
CC(C)(C)NC(=O)[C@H]1CCC2C3CNC4=CC(=O)C=C[C@]4(C)C3CC[C@@]21C (stereo partly specified) | 2400 | 2200 | 1.8 | 
C[C@]12CC[C@H]3[C@@H](CNC4=CC(=O)CC[C@@]43C)[C@@H]1CC[C@@H]2C(=O)OC1[C@H]2C[C@@H]3C[C@@H](C[C@H]1C3)C2 (stereo partly specified) | 6.9 | 180 | < 0.1 | 
C[C@]12CCC(=O)C=C1NCC1C2CC[C@@]2(C)C1CC[C@@H]2C(=O)N1CCNCC1 (stereo partly specified) |  | 220 |  | 
CC(C)CC(=O)[C@H]1CCC2C3CNC4=CC(=O)CC[C@]4(C)C3CC[C@@]21C (stereo partly specified) |  | 10 | < 0.1 | 
CCN(CC)C(=O)[C@H]1CCC2C3CN(C)C4=CC(=O)C5CC5[C@]4(C)C3CC[C@@]21C (stereo partly specified) | 10000 | 10 |  | 
CCN(CC)C(=O)[C@H]1CCC2C3CNC4=C(C)C(=O)C=C[C@]4(C)C3CC[C@@]21C (stereo partly specified) | 280 | 91 | 8.1 | 
CCCN1CC2C(CC[C@@]3(C)C2CC[C@@H]3C(=O)NC(c2ccccc2)c2ccccc2)[C@@]2(C)C=CC(=O)C=C12 (stereo partly specified) | 340 | 180 | 1.3 | 
CCN(CC)C(=O)[C@H]1CCC2C3CN(C(C)C)C4=CC(=O)CC[C@]4(C)C3CC[C@@]21C (stereo partly specified) | 3400 | 1100 | 4.9 | 
CCN(CC)C(=O)[C@H]1CCC2C3CNC4=CC(=O)C(C)C[C@]4(C)C3CC[C@@]21C (stereo partly specified) | 3500 | 510 | 3.4 | 
C[C@]12CCC(=O)C(Br)=C1NCC1C2CC[C@@]2(C)C1CC[C@@H]2C(=O)NC12CC3CC(CC(C3)C1)C2 (stereo partly specified) | 4.5 | 13 | < 0.1 | 
CCN(CC)C(=O)[C@H]1CCC2C3CNC4=C(I)C(=O)CC[C@]4(C)C3CC[C@@]21C (stereo partly specified) | 690 | 15 |  | 
CC(C)c1cc(C(C)C)c(C(=O)[C@H]2CCC3C4CNC5=CC(=O)CC[C@]5(C)C4CC[C@@]32C)c(C(C)C)c1 (stereo partly specified) | 280 | 1900 | 0.5 | 
CC(C)CC(=O)[C@H]1CCC2C3CNC4=C(Br)C(=O)CC[C@]4(C)C3CC[C@@]21C (stereo partly specified) | 3.2 | 2.3 |  | 
CCCCCCN1CC2C(CC[C@@]3(C)C2CC[C@@H]3C(=O)N(CC)CC)[C@@]2(C)CCC(=O)C=C12 (stereo partly specified) | 5900 | 11000 |  | 
CC(C)(C)NC(=O)[C@H]1CCC2C3CNC4=CC(=O)CC[C@]4(C)C3CC[C@@]21C (stereo partly specified) |  | 150 |  | 
CN1CC2C(CC[C@@]3(C)C2CC[C@@H]3C(=O)NC23CC4CC(CC(C4)C2)C3)[C@@]2(C)CCC(=O)C(Br)=C12 (stereo partly specified) | 8.6 | 8.3 | 1.7 | 
CCN(CC)C(=O)[C@H]1CC[C@H]2[C@@H]3CC[C@H]4N(C)C(=O)CC[C@]4(C)[C@H]3CC[C@]12C | 5 | 20 | 0.23 | 
C[C@]12CCC(=O)C=C1NCC1C2CC[C@@]2(C)C1CC[C@@H]2C(=O)NC(C1CCCCC1)C1CCCCC1 (stereo partly specified) |  | 4000 |  | 
CCN(CC)C(=O)[C@H]1CCC2C3CNC4=C(CN(C)C)C(=O)CC[C@]4(C)C3CC[C@@]21C (stereo partly specified) | 10000 | 1200 | 170 | 
C[C@]12CCC(=O)C=C1NCC1C2CC[C@@]2(C)C1CC[C@@H]2C(=O)N1CCOCC1 (stereo partly specified) |  | 190 |  | 
CCN(CC)C(=O)[C@H]1CCC2C3CN(C)C4=CC(=O)C=C[C@]4(C)C3CC[C@@]21C (stereo partly specified) | 1300 | 22 | 5.7 | 
C[C@]12CCC(=O)C=C1NCC1C2CC[C@@]2(C)C1CC[C@@H]2C(=O)NC(c1ccccc1)(c1ccccc1)c1ccccc1 (stereo partly specified) |  | 100 | < 0.1 | 
CCN(CC)C(=O)[C@H]1CCC2C3CNC4=CC(=O)C=C[C@]4(C)C3CC[C@@]21C (stereo partly specified) | 5800 | 80 | 3.5 | 
C[C@]12CCC(=O)C=C1NCC1C2CC[C@@]2(C)C1CC[C@@H]2C(=O)CC1CCCCC1 (stereo partly specified) | 4 | 16 | < 0.1 | 
CCN(CC)C(=O)[C@H]1CCC2C3CN(C#N)C4=CC(=O)CC[C@]4(C)C3CC[C@@]21C (stereo partly specified) | 8300 | 1500 | 42 | 
CCCCCCCCC(=O)[C@H]1CCC2C3CNC4=CC(=O)CC[C@]4(C)C3CC[C@@]21C (stereo partly specified) | 1 | 7.5 | < 0.1 | 
CCC1=C2NCC3C(CC[C@@]4(C)C3CC[C@@H]4C(=O)N(CC)CC)[C@@]2(C)CCC1=O (stereo partly specified) | 4100 | 47 | 180 | 

Further compounds by falling Ki [2], results first:

Ki [1] [nM] | Ki [2] [nM] | IC50 [3] [nM] | Compound | Reduction [4] [%]
40000 | 34000 | 3000 | CCN(CC)C(=O)[C@H]1CCC2C3CN(C(C)=O)C4=CC(=O)CC[C@]4(C)C3CC[C@@]21C (stereo partly specified) | 
10000 | 16000 |  | CCN(CC)C(=O)[C@H]1CCC2C3CN(Cc4ccccc4)C4=CC(=O)CC[C@]4(C)C3CC[C@@]21C (stereo partly specified) | 
7800 | 3600 |  | CCCCN1CC2C(CC[C@@]3(C)C2CC[C@@H]3C(=O)N(CC)CC)[C@@]2(C)CCC(=O)C=C12 (stereo partly specified) | 
1000 | 1500 | 3.8 | CCN(CC)C(=O)[C@H]1CCC2C3CCNC4=CC(=O)CC[C@]4(C)C3CC[C@@]21C (stereo partly specified) | 
24000 | 520 |  | CCCN1CC2C(CC[C@@]3(C)C2CC[C@@H]3C(=O)N(CC)CC)[C@@]2(C)CCC(=O)C=C12 (stereo partly specified) | 
49000 | 300 | 4.4 | CC(C)(C)NC(=O)[C@H]1CCC2C3CN=C4C=C(O)C5CC5[C@]4(C)C3CC[C@@]21C (stereo partly specified) | 
10000 | 180 | 1500 | CCN(CC)C(=O)[C@H]1CCC2C3CN(CC(=O)O)C4=CC(=O)CC[C@]4(C)C3CC[C@@]21C (stereo partly specified) | 
1600 | 160 | 0.18 | CC(C)(C)NC(=O)[C@H]1CC[C@H]2[C@@H]3CC=C4C=C(C(=O)O)CC[C@]4(C)[C@H]3CC[C@]12C [EPRISTERIDE] | 
 | 160 |  | C[C@]12CCC(=O)C=C1NCC1C2CC[C@@]2(C)C1CC[C@@H]2C(=O)NN(c1ccccc1)c1ccccc1 (stereo partly specified) | 
85 | 110 |  | C[C@]12CCC(=O)C=C1NCC1C2CC[C@@]2(C)C1CC[C@@H]2C(=O)N1CCCCC1 (stereo partly specified) | 
14000 | 95 | 1.8 | CCN(CC)C(=O)[C@H]1CCC2C3CN=C4C=C(O)C5CC5[C@]4(C)C3CC[C@@]21C (stereo partly specified) | 
1400 | 62 | 6.7 | CN1CC2C(CC[C@@]3(C)C2CC[C@@H]3C(=O)NC(C)(C)C)[C@@]2(C)C=CC(=O)C=C12 (stereo partly specified) | 
280 | 62 | 0.3 | CN1CC2C(CC[C@@]3(C)C2CC[C@@H]3C(=O)NC23CC4CC(CC(C4)C2)C3)[C@@]2(C)C=CC(=O)C=C12 (stereo partly specified) | 
38 | 62 |  | CC(C)(C)N(O)C(=O)[C@H]1CCC2C3CNC4=CC(=O)CC[C@]4(C)C3CC[C@@]21C (stereo partly specified) | 
 | 60 |  | CCN(CC)C(=O)[C@H]1CCC2C3CNC4=CC(=O)CC[C@]4(C)C3CC[C@@]21C (stereo partly specified) | 
 | 50 |  | CON(C)C(=O)[C@H]1CCC2C3CNC4=CC(=O)CC[C@]4(C)C3CC[C@@]21C (stereo partly specified) | 
1300 | 49 |  | CCN(CC)C(=O)[C@H]1CCC2C3CN(CC)C4=CC(=O)CC[C@]4(C)C3CC[C@@]21C (stereo partly specified) | 
 | 31 |  | C[C@]12CCC(=O)C=C1NCC1C2CC[C@@]2(C)C1CC[C@@H]2C(=O)N1CCSCC1 (stereo partly specified) | 
51 | 27 |  | CCN(CC)C(=O)[C@H]1CCC2C3CNC4=C(Cl)C(=O)CC[C@]4(C)C3CC[C@@]21C (stereo partly specified) | 
60 | 23 |  | CC1=C2N(C)CC3C(CC[C@@]4(C)C3CC[C@@H]4C(=O)NC(C)(C)C)[C@@]2(C)CCC1=O (stereo partly specified) | 
6.2 | 18 | 0.4 | CC1=C2N(C)CC3C(CC[C@@]4(C)C3CC[C@@H]4C(=O)NC34CC5CC(CC(C5)C3)C4)[C@@]2(C)CCC1=O (stereo partly specified) | 
40 | 18 |  | CCN(CC)C(=O)[C@H]1CCC2C3CNC4=C(C)C(=O)CC[C@]4(C)C3CC[C@@]21C (stereo partly specified) | 0
97 | 13 | 2.1 | CCN(CC)C(=O)[C@H]1CCC2C3CNC4=C(Br)C(=O)CC[C@]4(C)C3CC[C@@]21C (stereo partly specified) | 
 | 12 |  | COC(=O)[C@H]1CCC2C3CNC4=CC(=O)CC[C@]4(C)C3CC[C@@]21C (stereo partly specified) | 
39 | 11 | < 0.1 | C[C@]12CCC(=O)C=C1NCC1C2CC[C@@]2(C)C1CC[C@@H]2C(=O)c1c(F)cccc1F (stereo partly specified) | 
82 | 11 |  | CCN(CC)C(=O)[C@H]1CCC2C3CN(C)C4=C(C)C(=O)CC[C@]4(C)C3CC[C@@]21C (stereo partly specified) | 
12 | 11 |  | CCCC(=O)[C@H]1CCC2C3CNC4=CC(=O)CC[C@]4(C)C3CC[C@@]21C (stereo partly specified) | 
15 | 7.8 | < 0.1 | C[C@]12CCC(=O)C=C1NCC1C2CC[C@@]2(C)C1CC[C@@H]2C(=O)c1cccc2ccccc12 (stereo partly specified) | 
